Measurements taken from ChEMBL document CHEMBL4689842, “EUbOPEN Chemogenomics Library wave 1” (2021).

Tested on: HEK-293T
Test: Multiplex assay against HEK293T;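 on Population Tubulin-Different-Phenotype (%): share of the cells with healthy nuclei that show this phenotype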
Assay type: toxicity, cell-based
Settings: human
Summary of the method: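 With compound added, live cells were imaged on a CQ1 microscope at 37°C and 5% CO2; staining with Hoechst33342, BioTracker Green Microtubule Cytoskeleton Dye, MitoTracker Red and Annexin V Alexa Fluor 680 had been done at seeding. The CellPathfinder machine-learning gating scheme split cells into Hoechst high-intensity objects or normal cells, normal cells into healthy, pyknosed or fragmented nuclei, and pyknosed cells into mitotic or apoptotic. The tubulin, mitochondrial-mass and membrane-permeability phenotypes are per cents of healthy-nucleus cells.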

[1] = 12 h, 1 µM, compound concentration 1 uM, replicate 1
[2] = 12 h, 1 µM, compound concentration 1 uM, replicate 2
[3] = 12 h, 10 µM, compound concentration 10 uM, replicate 1
[4] = 12 h, 10 µM, compound concentration 10 uM, replicate 2
[5] = 24 h, 1 µM, compound concentration 1 uM, replicate 1
[6] = 24 h, 1 µM, compound concentration 1 uM, replicate 2
[7] = 24 h, 10 µM, compound concentration 10 uM, replicate 1
[8] = 24 h, 10 µM, compound concentration 10 uM, replicate 2
[9] = 48 h, 1 µM, compound concentration 1 uM, replicate 1
[10] = 48 h, 1 µM, compound concentration 1 uM, replicate 2
[11] = 48 h, 10 µM, compound concentration 10 uM, replicate 1
[12] = 48 h, 10 µM, compound concentration 10 uM, replicate 2

With `CCc1cccc(CC)c1NC(=O)c1nn(C)c2c1CCc1cnc(Nc3ccc(C(=O)NC4CCN(C)CC4)cc3OC(F)(F)F)nc1-2` the “Population Apoptotic (%)” value [1] was 66%, the “Population Fragmented Nuclei (%)” value [1] was 8% and the “Population Healthy Nuclei (%)” value [1] was 46%. The “Population Hoechst High Intensity Objects (%)” value [1] was 11%, the “Population Membrane Permeable-Phenotype (%)” value [1] was 3% and the “Population Mitochondria Different-Phenotype (%)” value [1] was 93%. The “Population Mitotic Cells (%)” value [1] was 33%, the “Population Normal (%)” value [1] was 88% and the “Population Pyknosed Nuclei (%)” value [1] was 45%. The “Population Tubulin-Different-Phenotype (%)” value [1] was 68%, the “Total Cell Count” value [1] was 312 and the “Population Apoptotic (%)” value [2] was 28%. The “Population Fragmented Nuclei (%)” value [2] was 4%, the “Population Healthy Nuclei (%)” value [2] was 39% and the “Population Hoechst High Intensity Objects (%)” value [2] was 4%. For the same compound, the “Population Membrane Permeable-Phenotype (%)” value [2] was 2%, the “Population Mitochondria Different-Phenotype (%)” value [2] was 57% and the “Population Mitotic Cells (%)” value [2] was 71%. The “Population Normal (%)” value [2] was 95%, the “Population Pyknosed Nuclei (%)” value [2] was 56% and the “Population Tubulin-Different-Phenotype (%)” value [2] was 62%. For the same compound, the “Total Cell Count” value [2] was 251, the “Population Apoptotic (%)” value [3] was 80% and the “Population Fragmented Nuclei (%)” value [3] was 11%. For the same compound, the “Population Healthy Nuclei (%)” value [3] was 31%, the “Population Hoechst High Intensity Objects (%)” value [3] was 11% and the “Population Membrane Permeable-Phenotype (%)” value [3] was 0%. The “Population Mitochondria Different-Phenotype (%)” value [3] was 98%, the “Population Mitotic Cells (%)” value [3] was 19% and the “Population Normal (%)” value [3] was 88%. For the same compound, the “Population Pyknosed Nuclei (%)” value [3] was 57%, the “Population Tubulin-Different-Phenotype (%)” value [3] was 98% and the “Total Cell Count” value [3] was 300. The “Population Apoptotic (%)” value [4] was 73%, the “Population Fragmented Nuclei (%)” value [4] was 4% and the “Population Healthy Nuclei (%)” value [4] was 16%. For the same compound, the “Population Hoechst High Intensity Objects (%)” value [4] was 7%, the “Population Membrane Permeable-Phenotype (%)” value [4] was 4% and the “Population Mitochondria Different-Phenotype (%)” value [4] was 86%. For the same compound, the “Population Mitotic Cells (%)” value [4] was 26%, the “Population Normal (%)” value [4] was 92% and the “Population Pyknosed Nuclei (%)” value [4] was 78%. For the same compound, the “Population Tubulin-Different-Phenotype (%)” value [4] was 86%, the “Total Cell Count” value [4] was 152 and the “Population Apoptotic (%)” value [5] was 63%. The “Population Fragmented Nuclei (%)” value [5] was 10%, the “Population Healthy Nuclei (%)” value [5] was 53% and the “Population Hoechst High Intensity Objects (%)” value [5] was 10%. For the same compound, the “Population Membrane Permeable-Phenotype (%)” value [5] was 1%, the “Population Mitochondria Different-Phenotype (%)” value [5] was 84% and the “Population Mitotic Cells (%)” value [5] was 36%. The “Population Normal (%)” value [5] was 89%, the “Population Pyknosed Nuclei (%)” value [5] was 36% and the “Population Tubulin-Different-Phenotype (%)” value [5] was 56%. For the same compound, the “Total Cell Count” value [5] was 342, the “Population Apoptotic (%)” value [6] was 25% and the “Population Fragmented Nuclei (%)” value [6] was 2%. The “Population Healthy Nuclei (%)” value [6] was 59%, the “Population Hoechst High Intensity Objects (%)” value [6] was 4% and the “Population Membrane Permeable-Phenotype (%)” value [6] was 3%. The “Population Mitochondria Different-Phenotype (%)” value [6] was 52%, the “Population Mitotic Cells (%)” value [6] was 74% and the “Population Normal (%)” value [6] was 95%. For the same compound, the “Population Pyknosed Nuclei (%)” value [6] was 38%, the “Population Tubulin-Different-Phenotype (%)” value [6] was 55% and the “Total Cell Count” value [6] was 287. For the same compound, the “Population Apoptotic (%)” value [7] was 74%, the “Population Fragmented Nuclei (%)” value [7] was 12% and the “Population Healthy Nuclei (%)” value [7] was 42%. The “Population Hoechst High Intensity Objects (%)” value [7] was 10%, the “Population Membrane Permeable-Phenotype (%)” value [7] was 4% and the “Population Mitochondria Different-Phenotype (%)” value [7] was 98%. For the same compound, the “Population Mitotic Cells (%)” value [7] was 25%, the “Population Normal (%)” value [7] was 89% and the “Population Pyknosed Nuclei (%)” value [7] was 45%. For the same compound, the “Population Tubulin-Different-Phenotype (%)” value [7] was 98%, the “Total Cell Count” value [7] was 342 and the “Population Apoptotic (%)” value [8] was 93%. The “Population Fragmented Nuclei (%)” value [8] was 6%, the “Population Healthy Nuclei (%)” value [8] was 32% and the “Population Hoechst High Intensity Objects (%)” value [8] was 5%. For the same compound, the “Population Membrane Permeable-Phenotype (%)” value [8] was 0%, the “Population Mitochondria Different-Phenotype (%)” value [8] was 93% and the “Population Mitotic Cells (%)” value [8] was 6%. For the same compound, the “Population Normal (%)” value [8] was 94%, the “Population Pyknosed Nuclei (%)” value [8] was 61% and the “Population Tubulin-Different-Phenotype (%)” value [8] was 91%. The “Total Cell Count” value [8] was 158, the “Population Apoptotic (%)” value [9] was 43% and the “Population Fragmented Nuclei (%)” value [9] was 14%. The “Population Healthy Nuclei (%)” value [9] was 59%, the “Population Hoechst High Intensity Objects (%)” value [9] was 12% and the “Population Membrane Permeable-Phenotype (%)” value [9] was 0%. The “Population Mitochondria Different-Phenotype (%)” value [9] was 57%, the “Population Mitotic Cells (%)” value [9] was 56% and the “Population Normal (%)” value [9] was 87%. For the same compound, the “Population Pyknosed Nuclei (%)” value [9] was 26%, the “Population Tubulin-Different-Phenotype (%)” value [9] was 46% and the “Total Cell Count” value [9] was 417. The “Population Apoptotic (%)” value [10] was 27%, the “Population Fragmented Nuclei (%)” value [10] was 7% and the “Population Healthy Nuclei (%)” value [10] was 69%. For the same compound, the “Population Hoechst High Intensity Objects (%)” value [10] was 3%, the “Population Membrane Permeable-Phenotype (%)” value [10] was 2% and the “Population Mitochondria Different-Phenotype (%)” value [10] was 32%. For the same compound, the “Population Mitotic Cells (%)” value [10] was 72%, the “Population Normal (%)” value [10] was 96% and the “Population Pyknosed Nuclei (%)” value [10] was 23%. The “Population Tubulin-Different-Phenotype (%)” value [10] was 43%, the “Total Cell Count” value [10] was 410 and the “Population Apoptotic (%)” value [11] was 84%. The “Population Fragmented Nuclei (%)” value [11] was 14%, the “Population Healthy Nuclei (%)” value [11] was 52% and the “Population Membrane Permeable-Phenotype (%)” value [11] was 3%. For the same compound, the “Population Mitochondria Different-Phenotype (%)” value [11] was 94%, the “Population Mitotic Cells (%)” value [11] was 15% and the “Population Pyknosed Nuclei (%)” value [11] was 32%. The “Population Tubulin-Different-Phenotype (%)” value [11] was 88%, the “Total Cell Count” value [11] was 339 and the “Population Apoptotic (%)” value [12] was 91%. For the same compound, the “Population Fragmented Nuclei (%)” value [12] was 8%, the “Population Healthy Nuclei (%)” value [12] was 38% and the “Population Hoechst High Intensity Objects (%)” value [12] was 13%. For the same compound, the “Population Membrane Permeable-Phenotype (%)” value [12] was 6%, the “Population Mitochondria Different-Phenotype (%)” value [12] was 93% and the “Population Mitotic Cells (%)” value [12] was 8%. The “Population Normal (%)” value [12] was 86%, the “Population Pyknosed Nuclei (%)” value [12] was 52% and the “Population Tubulin-Different-Phenotype (%)” value [12] was 86%. The “Total Cell Count” value [12] was 173.
